Experiment [1] concerns Staphylococcus aureus. As to the kind of experiment: Antibacterial activity against Staphylococcus aureus ATCC 29213 assessed as inhibition of bacterial growth measured after 16 hrs by agar plate dilution method. It is filed as functional. In a few lines: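 MIC determined by plate dilution against the reference strain; values from at least two independent experiments.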

Experiment [2] relates to Staphylococcus aureus. The experiment in a line: Antibacterial activity against methicillin resistant Staphylococcus aureus infected in C57BL/6J mouse model of peritonitis assessed as mouse survival at 10 mg/kg, ip administered at 1 and 5 hrs post infection. Type of experiment: functional, organism-based. In a few lines:
(§1)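 Female C57BL/6J mice infected intraperitoneally with 1.5–2.0 × 10^7 CFU MRSA in 5% w/v hog gastric mucin; n = 5 per group; intraperitoneal treatment at 10 mg/kg at 1 and 5 h post-infection; vancomycin 10 mg/kg as control; survival and kidney bacterial load recorded.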

In experiment [3] the test system is Staphylococcus aureus. As to the kind of experiment: Antibacterial activity against methicillin sensitive Staphylococcus aureus assessed as inhibition of bacterial growth measured after 16 hrs by agar plate dilution method. It is filed as functional. The method in brief:
(§2)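 Clinical MSSA and MRSA strains isolated from local hospitals; MIC determined by plate dilution; data from at least two independent experiments.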

The test system of experiment [4] is Escherichia coli. The experiment in a line: Binding affinity to His6-tagged Escherichia coli FabH expressed in Escherichia coli BL21 (DE3) assessed as decrease in melting temperature at 10 uM by SYPRO orange based differential scanning fluorimetry. The method in brief:
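Purified E. coli FabH melting curves were recorded with and without ligand by thermal-shift fluorometry in 1.0 M Tris-HCl, pH 6.8, a buffer chosen from seven screened. ΔTm was taken from the Tm shift; n = 4.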

For experiment [5], the system named is Staphylococcus aureus. As to the kind of experiment: Antibacterial activity against methicillin resistant Staphylococcus aureus assessed as inhibition of bacterial growth measured after 16 hrs by agar plate dilution method. Type of experiment: functional. The method in brief:
as §2

For experiment [6], the target named is T1, 3-oxoacyl-[acyl-carrier-protein] synthase 2 (Staphylococcus aureus) (UniProt Q5TKS0).
T1 sequence (whole entry): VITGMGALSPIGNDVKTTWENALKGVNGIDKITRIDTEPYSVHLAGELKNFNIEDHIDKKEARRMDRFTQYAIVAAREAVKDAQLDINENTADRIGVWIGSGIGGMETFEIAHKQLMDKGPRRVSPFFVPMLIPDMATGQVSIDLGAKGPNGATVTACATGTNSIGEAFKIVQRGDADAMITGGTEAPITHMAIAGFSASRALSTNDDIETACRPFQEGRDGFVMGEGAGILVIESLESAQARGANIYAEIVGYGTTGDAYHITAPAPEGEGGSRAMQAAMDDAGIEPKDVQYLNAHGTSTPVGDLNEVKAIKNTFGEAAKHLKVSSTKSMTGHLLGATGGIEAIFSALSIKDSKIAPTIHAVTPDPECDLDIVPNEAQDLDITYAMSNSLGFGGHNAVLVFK
As to the kind of experiment: Binding affinity to His6-tagged Staphylococcus aureus FabF expressed in Escherichia coli BL21 (DE3) assessed as decrease in melting temperature at 10 uM by SYPRO orange based differential scanning fluorimetry. The method in brief:
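S. aureus FabF melting curves were measured by DSF in 20 mM HEPES, 180 mM NaCl, pH 7.5, a buffer selected by screening seven buffers. ΔTm was derived from the melting-temperature shift caused by ligand; n = 4.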

Experiment [7] deals with Escherichia coli. As to the kind of experiment: Antibacterial activity against Escherichia coli harboring delta tolC mutant assessed as inhibition of bacterial growth measured after 16 hrs by agar plate dilution method. It is filed as functional.
Experiment [8] concerns Enterococcus faecalis. As to the kind of experiment: Antibacterial activity against Enterococcus faecalis ATCC 29212 assessed as inhibition of bacterial growth measured after 16 hrs by agar plate dilution method. Type of experiment: functional.
Experiment [9] has as its system Staphylococcus aureus. As to the kind of experiment: Antibacterial activity against methicillin resistant Staphylococcus aureus assessed as inhibition of bacterial growth measured after 18 hrs in presence of 10% human serum by resazurin dye based broth dilution assay. It is filed as functional.
Experiment [10] deals with Staphylococcus aureus. The experiment in a line: Inhibition of Staphylococcus aureus FabH A81V mutant assessed as bacterial growth inhibition measured after 18 hrs by resazurin dye based broth dilution assay. The method in brief:
(§3)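 S. aureus strains carrying point mutations in the FabH active site; MIC determined by broth dilution; data from at least two independent experiments.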

Experiment [11] concerns Staphylococcus aureus. The experiment in a line: Antibacterial activity against methicillin resistant Staphylococcus aureus infected in C57BL/6J mouse model of peritonitis assessed as mouse survival when infected with 2.5x10^7 CFU bacteria at 10 mg/kg, ip administered at 1 and 5 hrs post infection. Type of experiment: functional, organism-based. In a few lines: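 Female C57BL/6J mice given a higher intraperitoneal MRSA inoculum of 2.5 × 10^7 CFU; intraperitoneal treatment at 1 and 5 h post-infection; survival recorded.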

Experiment [12] relates to Staphylococcus aureus. The experiment in a line: Inhibition of Staphylococcus aureus FabH A81V/A111T mutant assessed as bacterial growth inhibition measured after 18 hrs by resazurin dye based broth dilution assay. In a few lines: as §3
Experiment [13] concerns Staphylococcus aureus. The experiment in a line: Antibacterial activity against methicillin resistant Staphylococcus aureus infected in C57BL/6J mouse model of peritonitis assessed as mouse survival by measuring number of mouse at 10 mg/kg, ip administered at 1 and 5 hrs post infection relative to control. Type of experiment: functional. In a few lines:
as §1

In experiment [14] the test system is Staphylococcus aureus. The experiment in a line: Antibacterial activity against methicillin resistant Staphylococcus aureus infected in C57BL/6J mouse model of peritonitis assessed as bacterial load in kidney at 10 mg/kg, ip administered at 1 and 5 hrs post infection. It is filed as functional, organism-based. In a few lines: as §1
In experiment [15] the test system is Staphylococcus aureus. As to the kind of experiment: Antibacterial activity against methicillin, macrolide, lincomycin, telithromycin, cipro-bay resistant Staphylococcus aureus assessed as bacterial growth inhibition. Type of experiment: functional.
The test system of experiment [16] is Staphylococcus aureus. The experiment in a line: Antibacterial activity against macrolide, lincomycin, telithromycin resistant and cipro-bay susceptible, methicillin-resistant Staphylococcus aureus assessed as bacterial growth inhibition. It is filed as functional.
For experiment [17], the system named is Staphylococcus aureus. The experiment in a line: Antibacterial activity against methicillin, fusidic-acid, macrolide resistant and lincomycin, telithromycin, cipro-bay susceptible Staphylococcus aureus assessed as bacterial growth inhibition. Type of experiment: functional.
The subject of experiment [18] is Staphylococcus aureus. As to the kind of experiment: Antibacterial activity against methicillin resistant and macrolide, lincomycin, telithromycin, cipro-bay susceptible Staphylococcus aureus assessed as bacterial growth inhibition. It is filed as functional.
Experiment [19] in a line: Inhibition of Staphylococcus aureus FabB/FabF.
Experiment [20] has as its system Escherichia coli. The experiment in a line: Binding affinity to His6-tagged Escherichia coli FabF C163Q mutant expressed in Escherichia coli BL21 (DE3) assessed as change in enthalpy measured after 200 sec by isothermal titration calorimetry. The method in brief: (§4)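 Ligands were dissolved in PBS (10 mM, pH 7.4) and titrated into E. coli FabF(C163Q) in the same buffer. Protein was at 12 or 14 μM and ligand at 250 μM. Thermodynamic parameters (ΔH, ΔS, ΔG, Kd, n) were calculated from the heat of binding. Runs were done at least three times; one representative run was used.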

Experiment [21] relates to Escherichia coli. As to the kind of experiment: Binding affinity to His6-tagged Escherichia coli FabF C163Q mutant expressed in Escherichia coli BL21 (DE3) assessed Gibbs free energy change measured after 200 sec by isothermal titration calorimetry. The method in brief: as §4
Experiment [22] in a line: Inhibition of Staphylococcus aureus FabH.
The test system of experiment [23] is Escherichia coli. As to the kind of experiment: Binding affinity to His6-tagged Escherichia coli FabF C163Q mutant expressed in Escherichia coli BL21 (DE3) assessed as stoichiometry ratio measured after 200 sec by isothermal titration calorimetry. In a few lines:
as §4

The subject of experiment [24] is Escherichia coli. The experiment in a line: Binding affinity to His6-tagged Escherichia coli FabF C163Q mutant expressed in Escherichia coli BL21 (DE3) assessed as change in entropy measured after 200 sec by isothermal titration calorimetry. The method in brief:
as §4

Experiment [25] in a line: Binding affinity to His6-tagged Escherichia coli FabF C163Q mutant expressed in Escherichia coli BL21 (DE3) assessed as binding constant measured after 200 sec by isothermal titration calorimetry. The method in brief:
as §4

In brackets after ≈: the same amount, converted by molar mass. Activity calls are given as the source filed them. The calls are words filed in the database; no cut-off is given here.

`C=C1C[C@]23C=C(SC4CCCCC4)C(=O)[C@@](C)(CCC(=O)Nc4c(O)ccc(C(=O)O)c4O)[C@@H]2C[C@H]1CC3`: the MIC in [1], in [3] and in experiment [5] was 2 µg/mL (≈ 3.71 µM) each time. Also, the outcome in experiment [2] was inactive. For the same compound, the result in [4] and in [6] was Active.

For `C=C1C[C@]23C=C(Sc4ccoc4C)C(=O)[C@@](C)(CCC(=O)Nc4c(O)ccc(C(=O)O)c4O)[C@@H]2CC1CC3` (single isomer, unassigned), the MIC in experiment [1] was 2 µg/mL (≈ 3.72 µM); in experiment [7], above 32 µg/mL; in [8] it was 2 µg/mL (≈ 3.72 µM); in experiment [3] it was 1 µg/mL (≈ 1.86 µM); in experiment [9] it was 16 µg/mL; in experiment [10] it was 8 µg/mL (≈ 14.9 µM). In addition, the values for the MIC in experiment [5] and in [12] were 1 µg/mL (≈ 1.86 µM) and 8 µg/mL (≈ 14.9 µM), respectively. Further, the result in experiment [4] and in [6] was Active. Besides, the outcome in [11] was inactive.

As for `C=C1C[C@]23C=C(SCc4ccccc4)C(=O)[C@@](C)(CCC(=O)Nc4c(O)ccc(C(=O)O)c4O)[C@@H]2CC1CC3` (single isomer, unassigned), the MIC in [1] was 2 µg/mL (≈ 3.65 µM); in [7], above 32 µg/mL; in experiment [8], 2 µg/mL (≈ 3.65 µM); in [3] it was 1 µg/mL (≈ 1.83 µM); in [9], 16 µg/mL; in experiment [10], 8 µg/mL (≈ 14.6 µM). The MIC in experiment [5] came to 1 µg/mL (≈ 1.83 µM); in [12] it was 4 µg/mL (≈ 7.3 µM). For the same compound, the result in experiment [4] and in experiment [6] was Active. Moreover, in experiment [11], the outcome was inactive.

For the compound `C=CCSC1=C[C@]23CCC(C[C@H]2[C@](C)(CCC(=O)Nc2c(O)ccc(C(=O)O)c2O)C1=O)C(=C)C3` (single isomer, unassigned), the MIC stood at 2 µg/mL (≈ 4.02 µM) in experiment [1], 1 µg/mL (≈ 2.01 µM) in experiment [3] and 1 µg/mL (≈ 2.01 µM) in [5]. For the same compound, in [13], the Activity turned out to be 80%. Moreover, the result in experiment [4], in experiment [6] and in experiment [14] was Active.

Regarding `C=C1[C@H]2CC[C@@]3(C=CC(=O)[C@@](C)(CCC(=O)Nc4c(O)ccc(C(=O)O)c4O)[C@@H]3C2)[C@H]1O` [PLATENCIN A3], the MIC in [15], in [16], in experiment [17] and in experiment [18] was 8 µg/mL (≈ 18.1 µM) throughout.

For `C=C1C[C@@]23C=CC(=O)[C@@](C)(CCC(=O)Nc4c(O)ccc(C(=O)O)c4O)[C@@H]2C[C@@H]1CC3` [PLATENCIN], the half-maximal inhibitory concentration (IC50) in experiment [19] is 4.6 µM; in [22], 9.2 µM. For the same compound, the MIC in experiment [1] was 1 µg/mL (≈ 2.35 µM); in [7], 4 µg/mL (≈ 9.4 µM); in [8], 2 µg/mL (≈ 4.7 µM); in experiment [3], 1 µg/mL (≈ 2.35 µM); in experiment [9], 8 µg/mL; in experiment [10] it was above 32 µg/mL. The MIC in experiment [5] came out at 1 µg/mL (≈ 2.35 µM); in experiment [12], 32 µg/mL (≈ 75.2 µM). For the same compound, the deltaH in experiment [20] was -2.84 kcal/mol. Also, the outcome in [2], in experiment [4], in [6] and in experiment [14] was Active. The same compound registered a deltaG in experiment [21] of -10.3 kcal/mol. For the same compound, the result in experiment [11] was inactive. For the same compound, the Ratio in [23] stood at 1.12. Further, in [24], the -TdeltaS was -7.44 kcal/mol. Further, in experiment [25], the Kd was found to be 0.027 µM.

(Values after ChEMBL document CHEMBL4765495, “Semisynthesis and Biological Evaluation of Platencin Thioether Derivatives: Dual FabF and FabH Inhibitors against MRSA” (ACS Med Chem Lett, 2021).)
